# Results: ChEMBL document CHEMBL2385045, “Discovery of novel 4-(2-fluorophenoxy)quinoline derivatives bearing 4-oxo-1,4-dihydrocinnoline-3-carboxamide moiety as c-Met kinase inhibitors” (Bioorg Med Chem, 2013)
# Assays:
# [1] = molecular target: Vascular endothelial growth factor receptor 2 (Homo sapiens, UniProt P35968); assay: Inhibition of VEGFR-2 (unknown origin)
# [2] = Cytotoxicity against c-Met-independent human H460 cells assessed as growth inhibition after 72 hrs by MTT assay; conditions: NCI-H460, 72 h
# HT-29 = assay: Cytotoxicity against c-Met-dependent human HT-29 cells assessed as growth inhibition after 72 hrs by MTT assay; conditions: HT-29, 72 h
# MKN-45 = assay: Cytotoxicity against c-Met-dependent human MKN45 cells assessed as growth inhibition after 72 hrs by MTT assay; conditions: MKN-45, 72 h
# SMMC-7721 = assay: Cytotoxicity against c-Met-dependent human SMMC7721 cells assessed as growth inhibition after 72 hrs by MTT assay; assay type: functional, cell-based; conditions: SMMC-7721, 72 h
# How it was run: (§1)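 Cells grown in MEM with 10% FBS. About 4×10³ cells/well were seeded and incubated 24 h at 37 °C, 5% CO₂, then exposed to compound for 72 h. MTT was added (terminal 5 µg/mL) for 4 h at 37 °C, and formazan was dissolved in DMSO. IC50 is the mean of three determinations.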
# A549 = assay: Cytotoxicity against c-Met-dependent human A549 cells assessed as growth inhibition after 72 hrs by MTT assay; conditions: A549, 72 h
# [3] = Cytotoxicity against c-Met-dependent human U87MG cells assessed as growth inhibition after 72 hrs by MTT assay; assay type: functional, cell-based, U-87MG ATCC; conditions: U-87 MG; how it was run: as §1
# [4] = molecular target: T1, Hepatocyte growth factor receptor (Homo sapiens, UniProt P08581); assay: Inhibition of wild type GST-tagged c-Met kinase domain (1058 to 1365) (unknown origin) expressed in Sf9 cells by HTRF assay
# [5] = molecular target: T1, Hepatocyte growth factor receptor; assay: Inhibition of c-Met (unknown origin)
# How it was run: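 HTRF kinase assay on plates precoated with 20 µg/mL poly(Glu,Tyr) 4:1. ATP (10 mM solution) in 50 mM HEPES pH 7.0 buffer with DTT, MgCl₂, MnCl₂ and 0.1% NaN₃. Compound in 1% DMSO; reaction started with purified kinase and run 30 min at 25 °C. Inhibition relative to enzyme and no-enzyme controls; IC50 from the inhibition curves.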
IC50 [1],IC50 [4],IC50 [5],Structure (SMILES),IC50 [2],IC50 (HT-29),IC50 (MKN-45),IC50 (SMMC-7721),IC50 (A549),IC50 [3]
30 nM,,,COc1cc2c(Oc3ccc(NC(=O)N4CCN(c5ccccc5)C4=O)cc3F)ccnc2cc1OCCCN1CCOCC1,,,,,,
,,,COc1cc2c(Oc3ccc(NC(=O)c4nn(-c5ccccc5)c5ccccc5c4=O)cc3F)ccnc2cc1OCCCN1CCOCC1,690 nM,1170 nM,960 nM,1130 nM,570 nM,1460 nM
,,,COc1cc2c(Oc3ccc(NC(=O)c4nn(-c5ccc(C)cc5)c5ccccc5c4=O)cc3F)ccnc2cc1OCCCN1CCC(C)CC1,1990 nM,2850 nM,1220 nM,,1050 nM,
,8.9 nM,,COc1cc2c(Oc3ccc(-c4cnc(Cc5ccccc5)n(C)c4=O)cc3F)ccnc2cc1OCCCN1CCOCC1,,,,,,
,,,COc1cc2c(Oc3ccc(NC(=O)c4nn(-c5ccccc5Cl)c5ccccc5c4=O)cc3F)ccnc2cc1OCCCN1CCOCC1,10 nM,240 nM,10 nM,920 nM,30 nM,1690 nM
,,,COc1cc2c(Oc3ccc(NC(=O)c4nn(-c5cc(C)ccc5C)c5ccccc5c4=O)cc3F)ccnc2cc1OCCCN1CCCC1,2030 nM,3050 nM,420 nM,,1150 nM,2470 nM
,,,COc1cc2c(Oc3ccc(NC(=O)c4nn(-c5ccc(F)c(F)c5)c5ccccc5c4=O)cc3F)ccnc2cc1OCCCN1CCCC1,640 nM,1120 nM,350 nM,590 nM,260 nM,1060 nM
,,,COc1cc2c(Oc3ccc(NC(=O)c4nn(-c5cccc(C(F)(F)F)c5)c5ccccc5c4=O)cc3F)ccnc2cc1OCCCN1CCCC1,1040 nM,780 nM,190 nM,630 nM,300 nM,850 nM
,,,COc1cc2c(Oc3ccc(NC(=O)c4nn(-c5cccc(C(F)(F)F)c5)c5ccccc5c4=O)cc3F)ccnc2cc1OCCCN1CCCCC1,1030 nM,560 nM,270 nM,330 nM,310 nM,1620 nM
,,,COc1cc2c(Oc3ccc(NC(=O)c4nn(-c5ccc(F)cc5)c5ccccc5c4=O)cc3F)ccnc2cc1OCCCN1CCC(C)CC1,890 nM,460 nM,170 nM,930 nM,150 nM,1120 nM
,,,COc1cc2c(Oc3ccc(NC(=O)c4nn(-c5ccccc5C(F)(F)F)c5ccccc5c4=O)cc3F)ccnc2cc1OCCCN1CCCCC1,81 nM,560 nM,27 nM,1350 nM,55 nM,1160 nM
,,,COc1cc2c(Oc3ccc(NC(=O)c4nn(-c5cc(C(F)(F)F)ccc5Cl)c5ccccc5c4=O)cc3F)ccnc2cc1OCCCN1CCCC1,610 nM,1120 nM,170 nM,,200 nM,1420 nM
,,,COc1cc2c(Oc3ccc(NC(=O)c4nn(-c5cc(C)ccc5C)c5ccccc5c4=O)cc3F)ccnc2cc1OCCCN1CCOCC1,590 nM,1150 nM,30 nM,,750 nM,1360 nM
,,,COc1cc2c(Oc3ccc(NC(=O)c4nn(-c5ccc(C)cc5C)c5ccccc5c4=O)cc3F)ccnc2cc1OCCCN1CCCCC1,1570 nM,3560 nM,1850 nM,,1280 nM,
,,,COc1cc2c(Oc3ccc(NC(=O)c4nn(-c5ccccc5Cl)c5cc(F)ccc5c4=O)cc3F)ccnc2cc1OCCCN1CCC(C)CC1,1250 nM,1370 nM,1560 nM,,1050 nM,
,,,COc1cc2c(Oc3ccc(NC(=O)c4nn(-c5c(Cl)cccc5Cl)c5ccccc5c4=O)cc3F)ccnc2cc1OCCCN1CCCC1,370 nM,1050 nM,350 nM,840 nM,350 nM,1250 nM
,,,COc1cc2c(Oc3ccc(NC(=O)c4nn(-c5ccccc5F)c5cc(F)ccc5c4=O)cc3F)ccnc2cc1OCCCN1CCCCC1,3280 nM,5070 nM,2790 nM,,3270 nM,
,,,COc1cc2c(Oc3ccc(NC(=O)c4nn(-c5ccccc5Br)c5ccccc5c4=O)cc3F)ccnc2cc1OCCCN1CCC(C)CC1,830 nM,1340 nM,280 nM,,350 nM,2160 nM

IC50 [1],IC50 [4],IC50 [5],Structure (SMILES),IC50 [2],IC50 (HT-29),IC50 (MKN-45),IC50 (SMMC-7721),IC50 (A549),IC50 [3]
,,,COc1cc2c(Oc3ccc(NC(=O)c4nn(-c5cccc(C(F)(F)F)c5)c5ccccc5c4=O)cc3F)ccnc2cc1OCCCN1CCC(C)CC1,550 nM,1020 nM,160 nM,,210 nM,730 nM
,,,COc1cc2c(Oc3ccc(NC(=O)c4nn(-c5ccccc5Cl)c5ccccc5c4=O)cc3F)ccnc2cc1OCCCN1CCCCC1,73 nM,260 nM,50 nM,420 nM,43 nM,490 nM
,,,COc1cc2c(Oc3ccc(NC(=O)c4nn(-c5ccccc5F)c5cc(F)ccc5c4=O)cc3F)ccnc2cc1OCCCN1CCOCC1,2250 nM,2950 nM,1540 nM,,2040 nM,
,,,COc1cc2c(Oc3ccc(NC(=O)c4nn(-c5c(Cl)cccc5Cl)c5ccccc5c4=O)cc3F)ccnc2cc1OCCCN1CCCCC1,770 nM,1150 nM,390 nM,,410 nM,1360 nM
,,,COc1cc2c(Oc3ccc(NC(=O)c4nn(-c5ccccc5OC(F)(F)F)c5ccccc5c4=O)cc3F)ccnc2cc1OCCCN1CCOCC1,620 nM,1120 nM,760 nM,,480 nM,1040 nM
,,4.9 nM,COc1cc2c(Oc3ccc(-c4cnc(Nc5ccccc5)n(C)c4=O)cc3F)ccnc2cc1OCCCN1CCOCC1,,,,,,
,,,COc1cc2c(Oc3ccc(NC(=O)c4nn(-c5c(Cl)cccc5Cl)c5ccccc5c4=O)cc3F)ccnc2cc1OCCCN1CCC(C)CC1,650 nM,920 nM,360 nM,820 nM,400 nM,1040 nM
,,,COc1cc2c(Oc3ccc(NC(=O)c4nn(-c5ccc(Cl)cc5)c5ccccc5c4=O)cc3F)ccnc2cc1OCCCN1CCCCC1,640 nM,2120 nM,230 nM,330 nM,200 nM,1620 nM
,,,COc1cc2c(Oc3ccc(NC(=O)c4nn(-c5ccccc5C(F)(F)F)c5ccccc5c4=O)cc3F)ccnc2cc1OCCCN1CCOCC1,80 nM,510 nM,20 nM,840 nM,60 nM,1480 nM
,,,COc1cc2c(Oc3ccc(NC(=O)c4nn(-c5cccc(F)c5)c5ccccc5c4=O)cc3F)ccnc2cc1OCCCN1CCCCC1,910 nM,1880 nM,140 nM,2020 nM,110 nM,2460 nM
,,,COc1cc2c(Oc3ccc(NC(=O)c4nn(-c5ccc(C)cc5)c5ccccc5c4=O)cc3F)ccnc2cc1OCCCN1CCOCC1,2100 nM,3200 nM,680 nM,,1100 nM,1970 nM
,,,COc1cc2c(Oc3ccc(NC(=O)c4nn(-c5ccc(Br)cc5)c5ccccc5c4=O)cc3F)ccnc2cc1OCCCN1CCCCC1,400 nM,1140 nM,450 nM,840 nM,530 nM,1600 nM
,,,COc1cc2c(Oc3ccc(NC(=O)c4nn(-c5ccccc5F)c5ccccc5c4=O)cc3F)ccnc2cc1OCCCN1CCC(C)CC1,290 nM,780 nM,580 nM,950 nM,330 nM,1210 nM
,,,COc1cc2c(Oc3ccc(NC(=O)c4nn(-c5ccccc5Cl)c5cc(F)ccc5c4=O)cc3F)ccnc2cc1OCCCN1CCCCC1,1510 nM,2470 nM,1620 nM,,1820 nM,
,,,COc1cc2c(Oc3ccc(NC(=O)c4nn(-c5ccc(Cl)c(C(F)(F)F)c5)c5ccccc5c4=O)cc3F)ccnc2cc1OCCCN1CCC(C)CC1,110 nM,490 nM,140 nM,370 nM,240 nM,540 nM
,,,COc1cc2c(Oc3ccc(NC(=O)c4nn(-c5ccc(Cl)cc5Cl)c5ccccc5c4=O)cc3F)ccnc2cc1OCCCN1CCCCC1,1030 nM,990 nM,590 nM,,470 nM,
,,,COc1cc2c(Oc3ccc(NC(=O)c4nn(-c5ccc(F)cc5Br)c5ccccc5c4=O)cc3F)ccnc2cc1OCCCN1CCCC1,3650 nM,2910 nM,1720 nM,,1030 nM,
